Data set [1] relates to Saccharomyces cerevisiae. Description: Minimum growth-inhibitory concentration against Saccharomyces cerevisiae ATCC 9763 by agar dilution method by the suspension of a fungi containing ~5 x 10e (7) cells/mL. Type of data set: functional. The essentials:
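Agar dilution on Sabouraud–dextrose agar plates with graded compound concentrations. A loopful of yeast suspension (about 5 × 10⁷ cells/mL) was streaked on the surface. Plates were incubated at 30 °C for 3 days. MIC is the lowest concentration with no detectable growth.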
Background: In agar dilution, organisms are placed on agar that contains the substance at set levels.

In data set [2] the target is T1, ATP-dependent translocase ABCB1 (Homo sapiens, UniProt P08183). Description: (§1) Human MDR1 Pgp inhibitory activity by using standard calcein-AM efflux method with the human leukemia CEM cells. Type of data set: cell-based, CCRF-CEM.
Data set [3] has as its target P-glycoprotein (ABCB1, MDR1) (Homo sapiens, UniProt P08183). The description is as §1. Type of data set: cell-based, CCRF-CEM. The settings on record: probe calcein-AM; for IC50: human, human leukemia CEM cells.
Data set [4] has as its target T1, ATP-dependent translocase ABCB1. In words: Direct comparison of the antifungal activities with the relative Pgp-inhibitory potencies, calculated by comparing ug/mL IC50(or IC20). The class given is functional.
Data set [5] in a line: Antifungal activity was determined by its potency compared with that of AbA. Value is determined as ratio of AbA to the analogue. The class given is functional. An outline of the steps: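 Agar dilution MIC against S. cerevisiae ATCC 9763 on Sabouraud–dextrose agar plates containing graded compound concentrations. A loopful of about 5 × 10⁷ cells/mL suspension was streaked on the surface, and plates were incubated at 30 °C for 3 days. MIC was the lowest concentration with no detectable growth. The value is the AbA/analogue activity ratio.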

In data set [6] the test system is Saccharomyces cerevisiae. In words: Relative antifungal activity (against Saccharomyces cerevisiae) compared to AbA.
Data set [7] has as its target T1, ATP-dependent translocase ABCB1.

Results on 13 compounds are retold here after ChEMBL document CHEMBL1133762, “Aureobasidins: structure-activity relationships for the inhibition of the human MDR1 P-glycoprotein ABC-transporter” (J Med Chem, 2000).

SMILES strings stand for the structures. Values after ≈ are worked out from the molar mass of the structure shown. Square brackets hold non-standard residues; d marks the D form. Peptide text beside a SMILES is read from it. Hmp(2R,3S) = CC[C@H](C)[C@@H](O)C(=O)O; NMeVal(β-OH) = CN[C@H](C(=O)O)C(C)(C)O; NMeF = CN[C@@H](Cc1ccccc1)C(=O)O; NMeV = CN[C@H](C(=O)O)C(C)C

T1 sequence (P08183 whole entry): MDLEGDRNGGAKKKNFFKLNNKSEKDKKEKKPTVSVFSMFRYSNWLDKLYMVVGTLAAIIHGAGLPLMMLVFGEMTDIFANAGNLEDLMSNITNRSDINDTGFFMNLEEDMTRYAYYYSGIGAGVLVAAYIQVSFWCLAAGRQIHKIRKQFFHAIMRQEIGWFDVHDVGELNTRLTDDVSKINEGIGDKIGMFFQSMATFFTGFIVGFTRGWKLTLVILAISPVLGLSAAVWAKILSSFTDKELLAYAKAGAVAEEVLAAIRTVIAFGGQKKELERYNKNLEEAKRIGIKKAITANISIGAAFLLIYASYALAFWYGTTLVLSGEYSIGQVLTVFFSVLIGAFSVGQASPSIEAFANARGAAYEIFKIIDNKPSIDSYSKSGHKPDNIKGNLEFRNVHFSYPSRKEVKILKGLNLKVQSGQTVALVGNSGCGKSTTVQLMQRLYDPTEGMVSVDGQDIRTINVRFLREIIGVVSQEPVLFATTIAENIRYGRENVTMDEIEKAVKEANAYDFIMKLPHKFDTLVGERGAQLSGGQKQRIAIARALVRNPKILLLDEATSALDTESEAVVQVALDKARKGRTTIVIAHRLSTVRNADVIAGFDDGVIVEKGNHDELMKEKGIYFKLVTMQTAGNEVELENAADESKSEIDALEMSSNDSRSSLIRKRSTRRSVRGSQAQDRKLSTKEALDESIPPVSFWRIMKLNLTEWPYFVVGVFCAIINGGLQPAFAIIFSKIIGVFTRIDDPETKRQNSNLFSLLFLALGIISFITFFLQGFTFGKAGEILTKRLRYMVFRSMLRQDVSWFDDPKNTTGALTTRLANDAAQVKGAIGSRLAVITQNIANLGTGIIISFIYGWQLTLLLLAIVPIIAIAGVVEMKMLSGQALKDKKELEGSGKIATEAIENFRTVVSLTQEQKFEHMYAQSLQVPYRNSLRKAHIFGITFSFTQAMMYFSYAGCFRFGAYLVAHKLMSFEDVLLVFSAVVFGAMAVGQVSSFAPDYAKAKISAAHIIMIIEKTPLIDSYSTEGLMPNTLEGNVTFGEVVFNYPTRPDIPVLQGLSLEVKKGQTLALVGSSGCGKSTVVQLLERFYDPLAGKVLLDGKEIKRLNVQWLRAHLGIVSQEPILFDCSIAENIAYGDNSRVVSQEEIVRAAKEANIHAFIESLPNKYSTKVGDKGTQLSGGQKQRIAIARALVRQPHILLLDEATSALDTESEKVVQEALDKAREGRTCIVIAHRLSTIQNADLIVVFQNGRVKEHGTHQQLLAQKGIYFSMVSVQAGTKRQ
P-glycoprotein (ABCB1, MDR1), sequence (P08183 whole entry): as above

In the data set with Saccharomyces cerevisiae [1], `CC[C@H](C)[C@@H]1NC(=O)[C@@H]2CCCN2C(=O)[C@@H](C)N(C)C(=O)[C@H](Cc2ccc(O)cc2)NC(=O)[C@H](C(C)C)N(C)C(=O)[C@@H]([C@@H](C)CC)OC(=O)[C@H](C(C)(C)O)N(C)C(=O)[C@H](CC(C)C)NC(=O)[C@H](C(C)C)N(C)C1=O` returned an MIC of 25 µg/mL (≈ 24 µM). The IC50 in data set [2] was 5770 nM. Further, in data set [3], the IC20 was 2120 nM. Besides, the “Pgp AbA/analogue ratio” value in data set [4] was 0.4.

As to `CC[C@H](C)[C@@H]1NC(=O)[C@@H]2CCCN2C(=O)[C@H](Cc2ccccc2)N(C)C(=O)[C@H](Cc2ccccc2)NC(=O)[C@H](C(C)C)N(C)C(=O)[C@@H]([C@@H](C)CC)OC(=O)C(C(C)(C)O)N(C)C(=O)[C@H](CC(C)C)NC(=O)[C@H](C(C)C)N(C)C1=O` (stereo partly drawn), in data set [2], the IC50 is 360 nM. Moreover, the IC20 in data set [3] was 100 nM.

Consider `CC[C@@H](C)[C@@H]1NC(=O)[C@@H]2CCCN2C(=O)[C@H](Cc2ccccc2)N(C)C(=O)[C@H](Cc2ccccc2)NC(=O)[C@H](C(C)C)N(C)C(=O)[C@@H]([C@@H](C)CC)OC(=O)CN(C)C(=O)[C@H](CC(C)C)NC(=O)[C@H](C(C)C)N(C)C1=O`, for which the AbA/analogue ratio in data set [5] is under 0.016.

In the data set with Saccharomyces cerevisiae [1], `CC[C@H](C)[C@H]1OC(=O)[C@H](C(C)(C)O)N(C)C(=O)[C@H](CC(C)C)NC(=O)[C@H](C(C)C)N(C)C(=O)[C@H](C(C)C)NC(=O)[C@@H]2CCCN2C(=O)[C@H](Cc2ccccc2)N(C)C(=O)[C@H](Cc2ccccc2)NC(=O)[C@H](C(C)C)N(C)C1=O` (cyclo(F[NMeF]PV[NMeV]L[NMeVal(β-OH)][Hmp(2R,3S)][NMeV])) came in with an MIC of 0.4 µg/mL (≈ 0.368 µM). Also, the half-maximal inhibitory concentration (IC50) in data set [2] was 1290 nM. Besides, the IC20 in data set [3] was 410 nM. Besides, the “Pgp AbA/analogue ratio” value in data set [4] is reported as 1.8.

As for `CC[C@H](C)[C@@H]1NC(=O)[C@@H]2CCCN2C(=O)[C@@H](C)N(C)C(=O)[C@H](Cc2ccc(OCC3CCCCC3)cc2)NC(=O)[C@H](C(C)C)N(C)C(=O)[C@@H]([C@@H](C)CC)OC(=O)[C@H](C(C)(C)O)N(C)C(=O)[C@H](CC(C)C)NC(=O)[C@H](C(C)C)N(C)C1=O`, the MIC with Saccharomyces cerevisiae [1] was 1.6 µg/mL (≈ 1.41 µM). Also, in the data set with Saccharomyces cerevisiae [6], the “antifungal AbA/analogue ratio” value came to 0.25. Further, the IC50 in data set [2] was 2110 nM. Moreover, the IC20 in data set [3] is 640 nM. The “Pgp AbA/analogue ratio” value in data set [4] is 1.

As to `CC[C@H](C)[C@@H]1NC(=O)[C@@H]2CCCN2C(=O)[C@@H](C)N(C)C(=O)[C@H](CO)NC(=O)[C@H](C(C)C)N(C)C(=O)[C@@H]([C@@H](C)CC)OC(=O)[C@H](C(C)(C)O)N(C)C(=O)[C@H](CC(C)C)NC(=O)[C@H](C(C)C)N(C)C1=O`, in the data set with Saccharomyces cerevisiae [1], the MIC is over 25 µg/mL. Also, the “antifungal AbA/analogue ratio” value in the data set with Saccharomyces cerevisiae [6] is under 0.016. Moreover, the IC50 in data set [2] is over 31000 nM. Further, the IC20 in data set [3] was over 31000 nM. For the same compound, in data set [4], the “Pgp AbA/analogue ratio” value is under 0.1.

As for `CC[C@@H](C)[C@@H]1NC(=O)[C@@H]2CCCN2C(=O)[C@H](Cc2ccccc2)N(C)C(=O)[C@H](Cc2ccccc2)NC(=O)[C@H](C(C)C)N(C)C(=O)[C@@H]([C@H](C)CC)OC(=O)[C@H](C(C)(C)O)N(C)C(=O)[C@H](CC(C)C)NC(=O)[C@H](C(C)C)N(C)C1=O` [AUREOBASIDIN A], in data set [7], the IC50 was determined as 2270 nM.

Regarding `CC[C@@H](C)[C@@H]1NC(=O)[C@@H]2CCCN2C(=O)[C@H](Cc2ccccc2)N(C)C(=O)[C@H](Cc2ccccc2)NC(=O)[C@H](C(C)C)N(C)C(=O)[C@@H](C(C)C)OC(=O)[C@H](C(C)(C)O)N(C)C(=O)[C@H](CC(C)C)NC(=O)[C@H](C(C)C)N(C)C1=O`, in the data set with Saccharomyces cerevisiae [6], the “antifungal AbA/analogue ratio” value is 1. For the same compound, the IC50 in data set [2] was 1100 nM. Besides, the concentration for an effect of 20% (IC20) in data set [3] is 340 nM. Besides, the “Pgp AbA/analogue ratio” value in data set [4] was 2.1.

On to `CC[C@H](C)[C@@H]1NC(=O)[C@@H]2CCCN2C(=O)[C@H](Cc2ccccc2)N(C)C(=O)[C@H](Cc2ccccc2)NC(=O)[C@H](C(C)C)N(C)C(=O)[C@@H]([C@@H](C)CC)OC(=O)[C@H](C(C)(C)O)N(C)C(=O)[C@H](CC(C)C)NC(=O)[C@@H](C(C)C)N(C)C1=O`, for which, in the data set with Saccharomyces cerevisiae [1], the MIC is over 25 µg/mL. Besides, the IC50 in data set [2] is over 2730 nM. Besides, the IC20 in data set [3] was 1800 nM.

In the data set on Saccharomyces cerevisiae [1], `CC[C@H](C)[C@@H]1NC(=O)[C@@H]2CCCN2C(=O)[C@@H](Cc2ccccc2)N(C)C(=O)[C@H](Cc2ccccc2)NC(=O)[C@H](C(C)C)N(C)C(=O)[C@@H]([C@@H](C)CC)OC(=O)[C@H](C(C)(C)O)N(C)C(=O)[C@H](CC(C)C)NC(=O)[C@H](C(C)C)N(C)C1=O` had an MIC of 0.2 µg/mL (≈ 0.182 µM). Further, in data set [2], the IC50 is 2730 nM. Also, in data set [3], the IC20 was 910 nM.

With `CC[C@@H](C)[C@@H]1NC(=O)[C@@H]2CCCN2C(=O)[C@H](Cc2ccccc2)N(C)C(=O)[C@H](Cc2ccccc2)NC(=O)[C@H](C(C)C)N(C)C(=O)[C@@H]([C@@H](C)CC)OC(=O)[C@H]([C@H](C)CO)N(C)C(=O)[C@H](CC(C)C)NC(=O)[C@H](C(C)C)N(C)C1=O`, in the data set on Saccharomyces cerevisiae [6], the “antifungal AbA/analogue ratio” value is on record as 0.06. In data set [3], the IC50 is 1090 nM and the IC20 is 360 nM. The “Pgp AbA/analogue ratio” value in data set [4] was 2.1.

`CC[C@H](C)[C@@H]1NC(=O)[C@H]2CCCN2C(=O)[C@H](Cc2ccccc2)N(C)C(=O)[C@H](Cc2ccccc2)NC(=O)[C@H](C(C)C)N(C)C(=O)[C@@H]([C@@H](C)CC)OC(=O)[C@H](C(C)(C)O)N(C)C(=O)[C@H](CC(C)C)NC(=O)[C@H](C(C)C)N(C)C1=O` showed an MIC with Saccharomyces cerevisiae [1] of 1.6 µg/mL (≈ 1.45 µM). The IC50 in data set [2] is over 2700 nM. For the same compound, in data set [3], the IC20 is 1360 nM.

As for `CC[C@@H](C)[C@@H]1NC(=O)[C@@H]2CCCN2C(=O)[C@H](Cc2ccccc2)N(C)C(=O)[C@H](Cc2ccccc2)NC(=O)[C@H](C(C)C)N(C)C(=O)[C@@H]([C@@H](C)CC)OC(=O)[C@H](C(C)(C)O)N(C)C(=O)[C@H](CC(C)C)NC(=O)C(C(C)C)OC1=O` (stereo partly drawn), the “antifungal AbA/analogue ratio” value in the data set on Saccharomyces cerevisiae [6] is reported as under 0.016. In data set [3], the IC50 is 1660 nM and the IC20 was 460 nM. The “Pgp AbA/analogue ratio” value in data set [4] was 1.4.

Usually MIC stands for the smallest concentration in the dilution series that meets the test's criterion for growth inhibition. Low readings indicate greater potency, high ones weaker potency. One may read the IC50 as the midpoint of a concentration-inhibition curve. The term IC20 denotes the point of the concentration-response curve where the effect stands at 20%.
